Measurements pooled from the literature.
PHIP BD2: PHIP, BD2 (Homo sapiens, UniProt Q8WWQ0)
Methionyl-tRNA synthetase, putative: Methionyl-tRNA synthetase, putative (Trypanosoma brucei brucei, UniProt Q38C91)
SLC10A2: Ileal sodium/bile acid cotransporter (SLC10A2, Homo sapiens, UniProt Q12908)
CDKL3: Cyclin-dependent kinase-like 3 (CDKL3, Homo sapiens, UniProt Q8IVW4)
ACVR2A: Activin receptor type-2A (ACVR2A, Homo sapiens, UniProt P27037)

`O=C(O)C1=CC(=C(c2ccc(O)c(C(=O)O)c2)c2ccc(O)c(C(=O)O)c2)C=CC1=O` gave an inhibition of 100% (Histone-lysine N-methyltransferase SETD7 (SETD7, Homo sapiens, UniProt Q8WTS6); cell-free assay; 10 µM).
For `Cc1cc(NC(=O)c2cccc3cc(-c4cccc5[nH]nc(N)c45)ccc23)ccc1F`, the activity vs control was 98% (Phosphatidylinositol 5-phosphate 4-kinase type-2 alpha (PIP4K2A, Homo sapiens, UniProt P48426); enzyme activity, inhibitor; 0.1 µM).
For `C[S+]([O-])c1ccc(-c2nc(-c3ccncc3)c(-c3ccc(F)cc3)[nH]2)cc1` (centres unmarked), the ΔTm was 1.14 °C (PHIP BD2; thermal stability, DSF; 10 µM).
`Cc1cc2c(cc1N1C(=O)c3cccc4c(Cl)ccc(c34)C1=O)n(C)c(=O)n2C` gave a ΔTm of -2.4 °C (PHIP (Homo sapiens, UniProt Q8WWQ0); thermal stability, DSF; 10 µM).
`CN(CCNCc1cc(Cl)cc(Cl)c1)c1nc2nc(Cl)ccc2[nH]1` has a ΔTm of 18.4 °C (Methionyl-tRNA synthetase, putative; thermal stability, DSF; 100 µM).
For `Oc1ccc(-c2nc(-c3ccncc3)c(-c3ccc(F)cc3)[nH]2)cc1`, the ΔTm was 0.31 °C (Bromodomain-containing protein 9 (BRD9, Homo sapiens, UniProt Q9H8M2); thermal stability, DSF; 10 µM).
For `CC(C(=O)O)c1cccc(C(=O)c2ccccc2)c1` (centres unmarked), the inhibition was 44% (SLC10A2; transporter uptake, inhibitor, radiometric; 1 mM).
The ΔTm of `O=C(Cc1cc(Cl)cc(Cl)c1)N1CCCC(c2nc3cc(F)ccc3[nH]2)C1` (centres unmarked) is reported as 8 °C (Methionyl-tRNA synthetase, putative; thermal stability, DSF; 100 µM).
`C[C@@H]1C[C@H]2[C@@H]3CCC4=CC(=O)C=C[C@]4(C)[C@@]3(F)[C@@H](O)C[C@]2(C)[C@@]1(O)C(=O)CO` gave an inhibition of under 10% (SLC10A2; transporter uptake, inhibitor, radiometric; 1 mM).
`Cc1ccc(C(=O)Nc2ccc(CN3CCN(C)CC3)c(C(F)(F)F)c2)cc1C#Cc1cnc2cccnn12` has a remaining activity of 26% (CDKL3; enzyme activity; 23.5 nM).
`CCOC(=O)[C@](CC)(CCCS(=O)(=O)CCOCCOCCNC(=O)OC(C)(C)C)NC(=O)c1ccc(C2CC2)c(Cc2ccc(F)cc2)n1` has an Emax of 89% (Cannabinoid receptor 2 (CNR2, Homo sapiens, UniProt P34972); cAMP, agonist).
`Cn1c2c(c3ccc(Cl)c(Cl)c31)C(C#N)C1(CCNCC1)NC2=O` (racemic) gave a ΔTm of 0 °C (ACVR2A; thermal stability, DSF; 10 µM).
The inhibition of `CSc1ccc2c(c1)N(CCC1CCCCN1C)c1ccccc1S2` (centres unmarked) is reported as 97.1% (SLC10A2; transporter uptake, inhibitor, radiometric; 1 mM).
`N#Cc1ccc(/C=C/CN(CC[C@H](N)C(=O)O)C[C@H]2O[C@@H](n3cnc4c(N)ncnc43)[C@H](O)[C@@H]2O)cc1` gave an activity vs control of 108% (Histone-lysine N-methyltransferase SETD2 (SETD2, Homo sapiens, UniProt Q9BYW2); enzyme activity, inhibitor; 1 µM).
With `CN1CCN(c2ccc([N+](=O)[O-])cc2NC(=O)c2ccccc2)CC1` the ΔTm was 3.8 °C (WD repeat-containing protein 5 (WDR5, Homo sapiens, UniProt P61964); thermal stability, DSF; 100 µM).
`CN1CCC2(CC1)NC(=O)c1c(c3ccc(Cl)c(Cl)c3n1C)C2C#N` (racemic) has a ΔTm of 0.4 °C (ACVR2A; thermal stability, DSF; 10 µM).
`CC(=O)N[C@H]1CSSC[C@@H](C(=O)N[C@@H](Cc2c[nH]c3ccccc23)C(N)=O)NC(=O)[C@@H](Cc2ccccc2)NC(=O)[C@H](CCCNC(=N)N)NC1=O` gave an Emax of 0% (Melanocortin receptor 5 (MC5R, Homo sapiens, UniProt P33032); cAMP, agonist; HEK293; 3 min).
`Nc1ncnc2occ(-c3ccc(NC(=O)Nc4cc(C(F)(F)F)ccc4F)cc3)c12` has a remaining signal of 1.6% (Serine/threonine-protein kinase 35 (STK35, Homo sapiens, UniProt Q8TDR2); cell-free assay, inhibitor; 20 µM).
`COc1cc(Cl)c(C(=O)N[C@@H](CN[C@H]2CC[C@@H](N)CC2)Cc2ccc(C#N)cc2)cc1-c1ccc(CN[C@H](C)c2ccc(C)cc2)o1` has a remaining activity of 95% (CDKL3; enzyme activity, inhibitor; 1 µM).
`Cc1cnc(Nc2ccc(OCCN3CCCC3)cc2)nc1Nc1cccc(S(=O)(=O)NC(C)(C)C)c1` has a ΔTm of 0.6 °C (PHIP BD2; thermal stability, DSF; 10 µM).
